Bioassay records: PubChem, several laboratories
Shown are actives, neighbours in structure and some others; about 2.9% of the full set was active somewhere.
MEKK2 WT-MEK5 – modulators of MEK5 binding to wildtype MEKK2, primary screen, biochemical, multiplex bead flow cytometry, Alexa488-MEK5; Mitogen-activated protein kinase kinase kinase 2 (Homo sapiens), Q9Y2U5; Alexa488-MEK5 binding to MEKK2 WT; actives lie on both sides; binding response (% of control), % at 10 µM; actives 1.1% (n = 290,000); AID 1531, 2009; in the data active = binding response below about 67% or above about 130%
Dynein transport – inhibitors of GR-EGFP nuclear translocation, primary screen, dynein cargo transport inhibitor project, imaging, high-content, 3617.4 mouse cells; test concentration mostly 20 µM; stimulated with dexamethasone, 1 µM; stronger effect = lower value; z-score, hits read low; actives 0.47% (n = 220,000); AID 1381, 2008;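 active = plate z-score of nuclear minus cytoplasmic receptor signal below a set negative limit, without overly bright fluorescence or cell loss, cut at about -3.5 in these data, passing the limit was not always enough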;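 note: z-score of nuclear minus cytoplasmic ring GR-EGFP intensity difference per well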
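Buffer or medium – tet-free medium with charcoal-stripped serum · Signal – automated 10x imaging of fixed Hoechst-stained cells · Also added – dexamethasone agonist, 1.0 µM final, for 30 min · Incubation – induction 48 h, compound 1 h, agonist 30 min · Read-out – GR-EGFP nuclear translocation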
MEKK3 PB1 HTS – modulators of MEKK3-MEK5 PB1 binding, primary screen, biochemical, wildtype MEKK3, multiplex bead flow cytometry, Alexa488-MEK5; actives 1.4% (n = 290,000); binding response (% of control), % at 10 µM; bead-based flow cytometry, Alexa488-MEK5 binding to MEKK3; actives lie on both sides; 0 = blocked by unlabeled MEK5, 100 = vehicle; Mitogen-activated protein kinase kinase kinase 3 (Homo sapiens), Q99759;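 active = binding response more than 3 SD above or below the average of its plate-row segment, actives on both sides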;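 note: Alexa488 bead fluorescence after subtracting the streptavidin-only scavenger bead signal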
ATG4B inh – ATG4B protease inhibitors, primary screen, biochemical, fluorescence, uHTS. Cysteine protease ATG4B (Homo sapiens), Q9Y4P1. ATG4B cleavage of LC3-PLA2, NBD-HPC fluorescence, 1 h. inhibition, % at 8.33 µM. actives 0.51% (n = 340,000); in the data active = inhibition above about 40%
Target sequence (Q9Y4P1 whole entry, looked up): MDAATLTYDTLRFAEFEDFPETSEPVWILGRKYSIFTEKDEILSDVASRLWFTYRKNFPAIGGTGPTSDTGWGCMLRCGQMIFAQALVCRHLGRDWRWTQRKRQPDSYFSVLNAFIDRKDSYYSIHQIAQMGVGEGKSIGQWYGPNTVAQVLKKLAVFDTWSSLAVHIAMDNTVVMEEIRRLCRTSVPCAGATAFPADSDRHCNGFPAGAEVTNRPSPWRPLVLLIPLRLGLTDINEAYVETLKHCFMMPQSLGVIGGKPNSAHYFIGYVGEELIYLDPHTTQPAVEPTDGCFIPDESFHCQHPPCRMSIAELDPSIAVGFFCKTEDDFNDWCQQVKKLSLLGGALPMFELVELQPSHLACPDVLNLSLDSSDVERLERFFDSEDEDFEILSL
B2AR ag – beta2AR agonists driving receptor internalization, primary screen, cell-based, FAP fluorogen, flow cytometry; actives 0.43% (n = 340,000); Am2.2-beta2AR cells; response, % (concentration not given with the values);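 active = response above a set limit, near 3 SD of response in nonfluorescent compounds, cut at about 42% in these data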
MEKK2 mut-MEK5 – MEK5 binding signal on mutant MEKK2 PB1, primary screen, biochemical, multiplex bead flow cytometry, Alexa488-MEK5; percent response, % at 10 µM; actives 0.35% (n = 290,000); Alexa488-MEK5 binding to MEKK2 mutant; AID 1530, 2009; in the data active = percent response above about 24%, passing the limit was not always enough
Starred values were filed as active, the others as inactive; x = no result given; [ ] = dose if it differs, or a comment.

SMILES	MEKK2 WT-MEK5	Dynein transport	MEKK3 PB1 HTS	ATG4B inh	B2AR ag	MEKK2 mut-MEK5
Cc1ccc(NC(=O)c2ccc(CSc3nnc(-c4ccncc4)n3C)cc2)cc1	107.0	-0.745	109.0	-4.0	0.0	3.0
CSCc1c(C(=O)OCC(=O)c2ccc[nH]2)oc2ccccc12	x	x	x	46.2*	1.6	x
C/C=C(\C)C(=O)Nc1cccc(C2=NOC3(C2)C[C@H](C(N)=O)N(C(=O)C(c2ccccc2)c2ccccc2)C3)c1 (stereo partly specified)	91.0	0.26	93.0	-23.3	1.2	2.0
CCn1c(C)c(C)c2cc(C(=O)NCCCN3CCCCC3C)ccc21 (stereo unspecified)	17.0*	x	103.0	-1.4	10.8	41.0*
Cc1ccc(NC(=O)c2cncc(Br)c2)c([N+](=O)[O-])c1	106.0	-0.766	102.0	2.8	-9.8	2.0
COc1cc(CNc2ccc(O)cc2)cc(Br)c1OCc1ccccc1	111.0	-1.38	101.0	-1.7	2.7	0.0
Nc1ncnc2c1ncn2[C@@H]1O[C@H](CNCC(O)CO)[C@@H](O)[C@H]1O (stereo partly specified)	x	x	x	-3.5	-5.8	x
CCOc1ccc(NC(=O)COc2cccc3c2CCN(Cc2cccnc2)C3=O)cc1	101.0	x	102.0	-2.4	-5.8	5.0
COCOc1ccc(C=O)c(O)c1	102.0	x	104.0	-21.5	5.6	2.0
O=C1/C(=C\c2cccc([N+](=O)[O-])c2O)SC(=S)N1Cc1ccccc1	98.0	x	96.0	46.8*	17.6	-1.0
Cc1cccc(S(=O)(=O)Nc2ccc(-c3nc4ccc(C)cc4s3)cc2)c1	105.0	-0.522	103.0	31.2	21.1	-2.0
CN(C)c1nc(Oc2ccc(N)cc2)nc(N(C)C)n1	109.0	-0.341	100.0	-16.0	76.7*	7.0
CC(=O)n1cc(N(C(=O)CCl)c2ccc(Cl)cc2)c2ccccc21	93.0	-3.41	93.0	4.5	45.8*	-2.0
COc1ccc(C(CNC(=O)CN(C)S(=O)(=O)c2ccc(C)cc2)N2CCCC2)cc1 (stereo unspecified)	x	x	x	5.5	2.8	x
COc1ccc2nc(N(CCN(C)C)C(=O)c3ccc4ccccc4c3)sc2c1	132.0	x	101.0	4.0	5.9	8.0
COc1cc(/C=C2\COC/C(=C\c3cc(OC)c(OC)c(OC)c3)C2=O)cc(OC)c1OC	91.0	-6.63*	94.0	3.4	43.0*	-1.0
Cc1ccc(NCC(=O)Nc2cccc(S(=O)(=O)N(C)C)c2)cc1S(=O)(=O)N1CCCCCC1	x	x	x	-16.2	4.5	x
Cc1ccc(C)c(Sc2ccc(NC(=O)CCl)cc2)c1	101.0	-4.24*	100.0	17.6	x	-3.0
O=C(CCNC(=O)c1ccccc1)N=Nc1c(O)[nH]c2ccccc12	93.0	0.663	93.0	x	x	94.0*
CCN(CC(=O)Nc1c(F)cccc1F)C(=O)C1CC1	x	x	x	-1.9	-0.8	x
C#CCOCCOCCOCCNc1nc(N2CCN(C(=O)CCCCCCCCCCNC(=O)[C@H]([C@@H](C)CC)n3cc(CCCCN=C(N)N)nn3)CC2)nc(N2CCN(C(=O)CCCCCCCCCCNC(=O)[C@@H]([C@H](C)O)n3cc(C)nn3)CC2)n1	x	x	x	33.8	104.2*	x
CCS(=O)(=O)Nc1cccc(C2=NN(S(=O)(=O)CC)C(c3cccs3)C2)c1 (stereo unspecified)	x	x	17.0*[inhibitor]	-5.8	18.6	32.0*
O=C1ON=C(c2ccccc2)/C1=C/c1ccco1	96.0	-0.62	103.0	4.2	57.6*	0.0
O=S(=O)(Cc1ccccc1)N(O)c1ccccc1	98.0	x	98.0	-2.3	77.0*	9.0
CCS(=O)(=O)N1N=C(c2cccc(NS(C)(=O)=O)c2)CC1c1cccs1 (stereo unspecified)	x	x	13.0*[inhibitor]	-7.2	7.3	24.0*
SMILES	MEKK2 WT-MEK5	Dynein transport	MEKK3 PB1 HTS	ATG4B inh	B2AR ag	MEKK2 mut-MEK5
Cn1c(SCC(=O)N2CCCC2)nnc1-c1ccc(S(=O)(=O)N2CCCC2)cc1	101.0	-0.433	98.0	7.5	-6.6	7.0
COc1ccc(CNC(c2ccccc2)c2ccc(Cl)cc2)cc1 (stereo unspecified)	108.0	x	103.0	0.1	-0.6	0.0
C=CCSC1=N/C(=C/c2ccsc2)C(=O)N1c1ccccc1	84.0	-0.164	77.0	-2.6	3.4	-6.0
Fc1ccccc1NC(=S)N1CCN(C/C=C/c2ccccc2)CC1	97.0	-0.611	97.0	-5.0	56.1*	-1.0
CCOc1ccc(C(CC(=O)O)NC(=O)C(Sc2ccccc2)c2ccccc2)cc1 (stereo unspecified)	98.0	-0.0191	102.0	0.0	14.2	-1.0
CCOc1cc(/C=N/OC(C)=O)ccc1OCc1ccccc1	98.0	-0.509	100.0	0.8	-0.8	0.0
CCc1nccn1CCC(=O)N1CCCC(N2CCN(c3ccccc3C)CC2)C1 (stereo unspecified)	110.0	x	102.0	7.3	6.4	2.0
C/C(=C\C(=O)c1ccc(Br)cc1)NCc1ccccc1	104.0	-0.65	102.0	13.2	46.4*	2.0
CN(C)c1ccc(NC(=O)CN2CCC(NC(=O)C3CCCCC3)CC2)cc1	137.0*	x	103.0	0.5	3.8	30.0*
COc1ccc(C(=O)c2cc([N+](=O)[O-])ccc2N2CCCC2)cc1	106.0	0.0886	132.0*	-2.0	1.1	1.0
O=C(CN1CCN(Cc2ccccc2)CC1)NC(=O)NCc1ccco1	115.0	-0.453	107.0	-1.5	-2.0	9.0
